# Measured values taken from ChEMBL document CHEMBL1144737, “Synthesis and antifungal activity of novel sulfoxide derivatives containing trimethoxyphenyl substituted 1,3,4-thiadiazole and 1,3,4-oxadiazole moiety” (Bioorg Med Chem, 2008).
# Tests used:
# Fusarium oxysporum [1] = assay: Antifungal activity against Fusarium oxysporum at 50 ug/ml by poison plate technique; format: functional
# How it was run: (§1)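 Poison plate method. Compound in PDA at 50 µg/mL final. Fungi precultured on PDA at 27 ± 1 °C for 4 days, then a ~4 mm mycelial disc was placed in the plate centre and incubated at 27 ± 1 °C for 5 days. Acetone in sterile water was the blank and hymexazol the positive control. Three replicates. Colony diameter was measured and I(%) = [(C − T)/(C − 0.4)] × 100.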
# Fusarium graminearum [2] = assay: Antifungal activity against Gibberella zeae at 50 ug/ml by poison plate technique; format: functional
# How it was run: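 Poison-plate (mycelial growth rate) test at a single final concentration in PDA. Fungus was pre-grown 4 days at 27±1 °C, and a 4 mm mycelial plug was placed at the plate centre and incubated 5 days at 27±1 °C. Acetone in sterile water was the untreated control. Triplicate plates were used; inhibition % = (C−T)/(C−0.4)×100 from colony diameters.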
# Cytospora [3] = assay: Antifungal activity against Cytospora mandshurica at 50 ug/ml by poison plate technique; format: functional; how it was run: as §1
# Cytospora [4] = assay: Antifungal activity against Cytospora mandshurica by poison plate technique; format: functional
# How it was run: (§2)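 Poison-plate assay on PDA against nine plant-pathogenic fungi at 100, 50, 25, 12.5 and 6.25 in the medium. Cultures were grown 4 days at 27±1 °C, and 4 mm mycelial plugs were placed centrally on plates and incubated 5 days at 27±1 °C. Acetone in sterile water was the blank. Inhibition % = (C−T)/(C−0.4)×100 from colony diameters. EC50 was obtained by probit analysis, averaged from at least three separate analyses.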
# Sclerotinia sclerotiorum [5] = assay: Effect on sporule germination in Sclerotinia sclerotiorum assessed as germination ratio at 80 ug/ml; format: functional
# How it was run: (§3)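 Compound was mixed into PDA at 0, 20, 40, 60, 80 and 100 µg/mL, and 0.5 mL spore suspension was spread per plate. Plates were incubated at 27 °C and checked every 2 h after 24 h. Germination was scored when control germination exceeded 90%, in three fields per dish, with three replicates. GR% = 100 × G/S.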
# Sclerotinia sclerotiorum [6] = assay: Change in mycelial soluble protein content in Sclerotinia sclerotiorum after 0.5 hr relative to control; format: functional
# How it was run: (§4)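 S. sclerotiorum was grown from six 4 mm discs in 90 mL Czapek medium, shaken at 140 rpm and 27 °C for 15 days. Compound was then added at 100 µg/mL. Mycelium was harvested at 0.5–24 h, ground in 0.05 mol/L Tris–HCl pH 7.5 and centrifuged at 15,000g, 4 °C, for 30 min. Three repetitions. Supernatant read-outs: reducing sugar by DNS at 540 nm against glucose; chitosan (D-GlcNAc) by K2B4O7/DMAB at 544 nm; pyruvate by DNPH/NaOH at 520 nm; protein at 595 nm. Tris–HCl blank.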
# Fusarium graminearum [7] = assay: Antifungal activity against Gibberella zeae by poison plate technique; format: functional, organism-based; how it was run: as §2
# [8] = system: Colletotrichum gloeosporioides; assay: Antifungal activity against Colletotrichum gloeosporioides by poison plate technique; format: functional, organism-based; how it was run: as §2
# Sclerotinia sclerotiorum [9] = assay: Change in mycelial pyruvate content in Sclerotinia sclerotiorum after 24 hrs; format: functional; how it was run: as §4
# Sclerotinia sclerotiorum [10] = assay: Change in mycelial reducing sugar level in Sclerotinia sclerotiorum after 24 hrs; format: functional; how it was run: as §4
# Sclerotinia sclerotiorum [11] = assay: Change in mycelial reducing sugar level in Sclerotinia sclerotiorum after 24 hrs relative to hymexazol; format: functional; parameters: scale not given: the % may be the effect or the level left; how it was run: as §4
# Fusarium oxysporum [12] = assay: Antifungal activity against Fusarium oxysporum by poison plate technique; format: functional, organism-based
# How it was run: (§5)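 Poison plate mycelial growth assay on PDA at 100, 50, 25, 12.5 and 6.25 µg/mL. Mycelial discs were grown at 27 ± 1 °C for 5 days and radial colony growth was measured. EC50 was estimated by probit analysis and averaged from at least three separate analyses.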
# Botrytis cinerea = assay: Antifungal activity against Botrytis cinerea by poison plate technique; format: functional, organism-based; how it was run: as §2
# Sclerotinia sclerotiorum [13] = assay: Change in mycelial N-acetyl-glucosamine content in Sclerotinia sclerotiorum after 24 hrs; format: functional
# How it was run: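 S. sclerotiorum was grown 15 days in Czapek broth shaken at 140 rpm and 27 °C, then dosed at 100 and sampled at 24 h. Dried mycelium (1.0 g) was ground in 0.05 mol/L Tris–HCl pH 7.5 and centrifuged at 15,000g, 4 °C. Supernatant with K2B4O7 was boiled 3 min, then 1% DMAB was added, 20 min at 36 °C, A544. Three repetitions.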
# Sclerotinia sclerotiorum [14] = assay: Change in mycelial chitinase activity in Sclerotinia sclerotiorum assessed as N-acetyl-glucosamine level after 24 hrs
# How it was run: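 Mycelial extract came from S. sclerotiorum grown 15 days in shaken Czapek broth at 27 °C, dosed at 100 and harvested at 24 h, in Tris–HCl pH 7.5. Extract was incubated with colloidal chitin 1 h at 37 °C, boiled and centrifuged. Released GlcNAc was read with 0.8 M K2B4O7, boiling, 1% DMAB, 20 min at 36 °C, A544. The blank was boiled before incubation.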
# Sclerotinia sclerotiorum [15] = assay: Antifungal activity against Sclerotinia sclerotiorum by poison plate technique; format: functional, organism-based; how it was run: as §2
# Sclerotinia sclerotiorum [16] = assay: Change in mycelial soluble protein content in Sclerotinia sclerotiorum after 24 hrs; format: functional
# How it was run: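 Soluble protein was measured in extracts of S. sclerotiorum cultured 15 days in shaken Czapek broth at 27 °C, treated at 100 and harvested at 24 h. Dried mycelium was ground in 0.05 mol/L Tris–HCl pH 7.5 and centrifuged; absorbance was read at 595 nm with buffer blank. Three repetitions.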
# Sclerotinia sclerotiorum [17] = assay: Change in mycelial reducing sugar level in Sclerotinia sclerotiorum upto 3 hrs relative to control; format: functional; parameters: scale not given: the % may be the effect or the level left; how it was run: as §4
# Thanatephorus cucumeris = assay: Antifungal activity against Thanatephorus cucumeris by poison plate technique; format: functional, organism-based; how it was run: as §2
# Sclerotinia sclerotiorum [18] = assay: Change in mycelial chitosan content in Sclerotinia sclerotiorum after 6 hrs; format: functional; how it was run: as §4
# Phytophthora infestans = assay: Antifungal activity against Phytophthora infestans by poison plate technique; format: functional, organism-based; how it was run: as §2
# Rhizoctonia solani = assay: Antifungal activity against Rhizoctonia solani by poison plate technique; format: functional, organism-based; how it was run: as §5
# Sclerotinia sclerotiorum [19] = assay: Effect on membrane permeability of Sclerotinia sclerotiorum at 100 ug/ml after 240 mins relative to control; format: functional, organism-based
# How it was run: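 Washed S. sclerotiorum mycelium (1 g) was placed in tubes with the compound. Conductivity was read over time from 0 to 360 min, then after boiling and cooling. Relative permeability P% = (J1−J0)/(J2−J0)×100.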
# Sclerotinia sclerotiorum [20] = assay: Effect on sporule germination in Sclerotinia sclerotiorum assessed as germination ratio at 100 ug/ml; format: functional; how it was run: as §3
smiles,measurement,setting,value
COc1cc(-c2nnc([S+]([O-])Cc3ccccc3F)o2)cc(OC)c1OC (stereo not given),inhibition at 50 µg/mL,Fusarium oxysporum [1],4.4%
same,inhibition at 50 µg/mL,Fusarium graminearum [2],11.3%
same,inhibition at 50 µg/mL,Cytospora [3],2.82%
CCOC(=O)C[S+]([O-])c1nnc(-c2cc(OC)c(OC)c(OC)c2)s1 (stereo not given),inhibition at 50 µg/mL,Fusarium oxysporum [1],4.58%
same,inhibition at 50 µg/mL,Fusarium graminearum [2],34.8%
same,inhibition at 50 µg/mL,Cytospora [3],8.42%
CCOC(=O)C[S+]([O-])c1nnc(-c2cc(OC)c(OC)c(OC)c2)o1 (stereo not given),inhibition at 50 µg/mL,Fusarium oxysporum [1],1.47%
same,inhibition at 50 µg/mL,Fusarium graminearum [2],18.1%
same,inhibition at 50 µg/mL,Cytospora [3],6.9%
COc1cccc(C[S+]([O-])c2nnc(-c3cc(OC)c(OC)c(OC)c3)s2)c1 (stereo not given),inhibition at 50 µg/mL,Fusarium oxysporum [1],8.65%
same,inhibition at 50 µg/mL,Fusarium graminearum [2],8.29%
same,inhibition at 50 µg/mL,Cytospora [3],11%
COc1cc(-c2nnc([S+]([O-])Cc3ccc(Cl)nc3)o2)cc(OC)c1OC (stereo not given),inhibition at 50 µg/mL,Fusarium oxysporum [1],14.9%
same,inhibition at 50 µg/mL,Fusarium graminearum [2],31.9%
same,inhibition at 50 µg/mL,Cytospora [3],11.9%
COc1cc(-c2nnc([S+]([O-])Cc3cccc([N+](=O)[O-])c3)s2)cc(OC)c1OC (stereo not given),inhibition at 50 µg/mL,Fusarium oxysporum [1],3.31%
same,inhibition at 50 µg/mL,Fusarium graminearum [2],5.45%
same,inhibition at 50 µg/mL,Cytospora [3],6.63%
CCOCC[S+]([O-])c1nnc(-c2cc(OC)c(OC)c(OC)c2)s1 (stereo not given),inhibition at 50 µg/mL,Fusarium oxysporum [1],8.14%
same,inhibition at 50 µg/mL,Fusarium graminearum [2],16.8%
same,inhibition at 50 µg/mL,Cytospora [3],16.1%
COc1cc(-c2nnc([S+]([O-])Cc3ccccc3)s2)cc(OC)c1OC (stereo not given),inhibition at 50 µg/mL,Fusarium oxysporum [1],15.5%
same,inhibition at 50 µg/mL,Fusarium graminearum [2],26.9%
same,inhibition at 50 µg/mL,Cytospora [3],16%
COc1cc(-c2nnc([S+]([O-])Cc3cccc(F)c3)s2)cc(OC)c1OC (stereo not given),inhibition at 50 µg/mL,Fusarium oxysporum [1],11.7%
same,inhibition at 50 µg/mL,Fusarium graminearum [2],14.9%
same,inhibition at 50 µg/mL,Cytospora [3],12%
COc1cc(-c2nnc([S+]([O-])Cc3ccccc3Cl)o2)cc(OC)c1OC (stereo not given),inhibition at 50 µg/mL,Fusarium oxysporum [1],7.04%
same,inhibition at 50 µg/mL,Fusarium graminearum [2],7.79%
same,inhibition at 50 µg/mL,Cytospora [3],-0.33%
COc1cc(-c2nnc([S+]([O-])Cc3ccccc3)o2)cc(OC)c1OC (stereo not given),EC50,Cytospora [4],64 µg/mL
same,Activity,Sclerotinia sclerotiorum [5],12.6%
same,Activity,Sclerotinia sclerotiorum [6],43%
same,EC50,Fusarium graminearum [7],28.8 µg/mL
same,EC50,[8],39.4 µg/mL
same,Activity,Sclerotinia sclerotiorum [9],0.19 mg/mL
same,inhibition at 50 µg/mL,Fusarium oxysporum [1],52.3%
same,Activity,Sclerotinia sclerotiorum [10],0.37 mg/mL
same,Activity,Sclerotinia sclerotiorum [11],8.8%
same,EC50,Fusarium oxysporum [12],58.5 µg/mL
same,EC50,Botrytis cinerea,21.6 µg/mL
same,inhibition at 50 µg/mL,Fusarium graminearum [2],53.3%
same,Activity,Sclerotinia sclerotiorum [13],0.12 mg/mL
same,Activity,Sclerotinia sclerotiorum [14],0.125 mg/mL
same,EC50,Sclerotinia sclerotiorum [15],19.9 µg/mL
same,inhibition at 50 µg/mL,Cytospora [3],56.1%
same,Activity,Sclerotinia sclerotiorum [16],0.69 mg/mL
same,Activity,Sclerotinia sclerotiorum [17],13.3%
same,EC50,Thanatephorus cucumeris,23.4 µg/mL
same,Activity,Sclerotinia sclerotiorum [18],0.12 mg/mL
same,EC50,Phytophthora infestans,33.1 µg/mL
same,EC50,Rhizoctonia solani,44.7 µg/mL
same,permeability,Sclerotinia sclerotiorum [19],26.7%
same,Activity,Sclerotinia sclerotiorum [20],5.4%
COc1ccccc1C[S+]([O-])c1nnc(-c2cc(OC)c(OC)c(OC)c2)o1 (stereo not given),inhibition at 50 µg/mL,Fusarium oxysporum [1],32.3%
same,inhibition at 50 µg/mL,Fusarium graminearum [2],29.9%
same,inhibition at 50 µg/mL,Cytospora [3],18.2%
COc1cc(-c2nnc([S+]([O-])Cc3ccc(F)cc3)s2)cc(OC)c1OC (stereo not given),inhibition at 50 µg/mL,Fusarium oxysporum [1],2.54%
same,inhibition at 50 µg/mL,Fusarium graminearum [2],6.4%
same,inhibition at 50 µg/mL,Cytospora [3],3.83%
COc1cccc(C[S+]([O-])c2nnc(-c3cc(OC)c(OC)c(OC)c3)o2)c1 (stereo not given),inhibition at 50 µg/mL,Fusarium oxysporum [1],30.5%
same,inhibition at 50 µg/mL,Fusarium graminearum [2],37.7%
same,inhibition at 50 µg/mL,Cytospora [3],25.7%
COc1cc(-c2nnc([S+]([O-])Cc3cccc(F)c3)o2)cc(OC)c1OC (stereo not given),inhibition at 50 µg/mL,Fusarium oxysporum [1],-0.88%
same,inhibition at 50 µg/mL,Fusarium graminearum [2],7.29%
same,inhibition at 50 µg/mL,Cytospora [3],-0.31%
Cc1cc(O)no1 [HYMEXAZOL],EC50,Cytospora [4],21.4 µg/mL
same,EC50,Fusarium graminearum [7],26.4 µg/mL
same,EC50,[8],15.8 µg/mL
same,inhibition at 50 µg/mL,Fusarium oxysporum [1],52.1%
same,EC50,Botrytis cinerea,5.12 µg/mL
same,inhibition at 50 µg/mL,Fusarium graminearum [2],53.7%
same,Activity,Sclerotinia sclerotiorum [13],0.13 mg/mL
same,Activity,Sclerotinia sclerotiorum [14],0.124 mg/mL
same,EC50,Sclerotinia sclerotiorum [15],4.63 µg/mL
same,inhibition at 50 µg/mL,Cytospora [3],52%
same,Activity,Sclerotinia sclerotiorum [16],0.91 mg/mL
same,EC50,Thanatephorus cucumeris,40.4 µg/mL
same,EC50,Phytophthora infestans,25.1 µg/mL
same,permeability,Sclerotinia sclerotiorum [19],24.6%
